Results on eleven compounds are retold here after ChEMBL document CHEMBL1150387, “Development and experimental validation of a docking strategy for the generation of kinase-targeted libraries” (J Med Chem, 2008).

Structures are written as SMILES.

Assay [1] has as its target High affinity nerve growth factor receptor (Homo sapiens) (UniProt P04629). The experiment in a line: Inhibition of TrkA at 10 uM by HTRF assay relative to control. The method, boiled down: (§1)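 HTRF kinase assay, one panel of kinases. Inhibitor stock 50 µM in 100% DMSO; tested at 10 µM. ATP and substrate at final levels near Km. Final buffer: 50 mM Hepes/NaOH pH 7.4, 40 µM Na3VO4, 0.005% Tween-20, 1 mM DTT, MnCl2 or MgCl2 at kinase-dependent levels. Started by adding ATP/substrate. Reaction run at room temperature, time varied by kinase. Detection mix in 50 mM Hepes pH 7.4, 0.1% BSA, 150 mM KF, incubated ≥1 h at room temperature. Activity expressed as % of uninhibited control; n=2.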

For assay [2], the target named is Protein kinase C alpha type (Homo sapiens) (UniProt P17252). The experiment in a line: Inhibition of PKCalpha at 10 uM by HTRF assay relative to control. In a few lines:
as §1
For orientation: Time-resolved FRET reads energy transfer from a long-lived donor to a nearby acceptor.

Assay [3] addresses Vascular endothelial growth factor receptor 2 (Homo sapiens) (UniProt P35968). The experiment in a line: Inhibition of KDR at 10 uM by HTRF assay relative to control. The method, boiled down: as §1
The target of assay [4] is T1, Ephrin type-B receptor 4 (Homo sapiens) (UniProt P54760).
T1 sequence (whole entry): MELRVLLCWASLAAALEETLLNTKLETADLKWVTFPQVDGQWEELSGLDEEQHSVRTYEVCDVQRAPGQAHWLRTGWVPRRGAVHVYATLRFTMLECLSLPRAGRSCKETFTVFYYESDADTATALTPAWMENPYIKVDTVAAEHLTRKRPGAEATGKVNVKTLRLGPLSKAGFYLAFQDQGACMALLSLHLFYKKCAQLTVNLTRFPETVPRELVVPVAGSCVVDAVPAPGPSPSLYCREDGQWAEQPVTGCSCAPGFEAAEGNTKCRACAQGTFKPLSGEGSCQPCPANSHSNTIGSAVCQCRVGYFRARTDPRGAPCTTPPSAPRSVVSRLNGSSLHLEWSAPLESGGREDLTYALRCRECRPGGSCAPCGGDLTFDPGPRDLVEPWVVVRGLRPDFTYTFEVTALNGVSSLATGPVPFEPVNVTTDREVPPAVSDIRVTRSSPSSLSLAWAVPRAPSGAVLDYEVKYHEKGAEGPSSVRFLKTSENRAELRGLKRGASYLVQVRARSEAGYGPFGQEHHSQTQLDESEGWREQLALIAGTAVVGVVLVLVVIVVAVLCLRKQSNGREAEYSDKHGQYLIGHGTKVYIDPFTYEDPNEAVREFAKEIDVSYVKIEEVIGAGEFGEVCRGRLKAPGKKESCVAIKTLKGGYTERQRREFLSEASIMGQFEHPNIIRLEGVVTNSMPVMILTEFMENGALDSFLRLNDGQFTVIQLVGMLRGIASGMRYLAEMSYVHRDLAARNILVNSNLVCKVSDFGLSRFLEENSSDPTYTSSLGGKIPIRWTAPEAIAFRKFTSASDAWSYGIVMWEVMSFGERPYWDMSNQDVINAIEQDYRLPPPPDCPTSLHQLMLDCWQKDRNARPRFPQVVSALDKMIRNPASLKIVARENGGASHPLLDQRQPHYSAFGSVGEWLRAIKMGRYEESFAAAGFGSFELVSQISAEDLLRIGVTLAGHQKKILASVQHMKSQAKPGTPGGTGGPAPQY
Description: Inhibition of EphB4 at 10 uM by HTRF assay relative to control. The method, boiled down: as §1

Assay [5] has as its target Proto-oncogene tyrosine-protein kinase Src (Homo sapiens) (UniProt P12931). Description: Inhibition of Src at 10 uM by HTRF assay relative to control. In a few lines: as §1
Assay [6] addresses Ribosomal protein S6 kinase beta-1 (Homo sapiens) (UniProt P23443). The experiment in a line: Inhibition of p70S6K at 10 uM by HTRF assay relative to control. In a few lines:
as §1

Assay [7] deals with Cyclin-dependent kinase 2 (Homo sapiens) (UniProt P24941). The experiment in a line: Inhibition of CDK2 at 10 uM by HTRF assay relative to control. The method, boiled down:
as §1

Assay [8] concerns the target Tyrosine-protein kinase Fes/Fps (Homo sapiens) (UniProt P07332). The experiment in a line: Inhibition of FES at 10 uM by HTRF assay relative to control. In a few lines:
as §1

The target in assay [9] is Cyclin-dependent kinase 1 (Homo sapiens) (UniProt P06493). Description: Inhibition of CDK1 at 10 uM by HTRF assay relative to control. The method, boiled down: as §1
The target in assay [10] is Protein kinase C gamma type (Homo sapiens) (UniProt P05129). The experiment in a line: Inhibition of PKCgamma at 10 uM by HTRF assay relative to control. The method, boiled down:
as §1

In assay [11] the target is Vascular endothelial growth factor receptor 1 (Homo sapiens) (UniProt P17948). The experiment in a line: Inhibition of FLT1 at 10 uM by HTRF assay relative to control. The method, boiled down:
as §1

Assay [12] addresses T2, Serine/threonine-protein kinase Chk1 (Homo sapiens) (UniProt O14757).
T2 sequence (whole entry): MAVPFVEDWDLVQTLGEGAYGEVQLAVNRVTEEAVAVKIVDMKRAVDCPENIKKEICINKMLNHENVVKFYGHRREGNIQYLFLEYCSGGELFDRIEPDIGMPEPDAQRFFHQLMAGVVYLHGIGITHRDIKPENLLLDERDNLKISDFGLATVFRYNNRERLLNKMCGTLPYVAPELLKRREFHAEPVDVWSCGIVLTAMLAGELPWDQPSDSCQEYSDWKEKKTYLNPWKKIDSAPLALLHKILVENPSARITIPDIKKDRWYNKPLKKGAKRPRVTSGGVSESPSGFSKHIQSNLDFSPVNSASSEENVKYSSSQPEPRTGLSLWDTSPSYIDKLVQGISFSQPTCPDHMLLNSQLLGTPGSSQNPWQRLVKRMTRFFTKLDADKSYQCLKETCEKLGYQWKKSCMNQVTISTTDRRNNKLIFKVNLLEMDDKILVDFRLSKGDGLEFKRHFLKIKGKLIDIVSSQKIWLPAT
Description: Inhibition of CHK1 at 10 uM by HTRF assay relative to control. In a few lines: as §1

In assay [13] the target is T3, Calcium/calmodulin-dependent protein kinase type IV (Homo sapiens) (UniProt Q16566).
T3 sequence (whole entry): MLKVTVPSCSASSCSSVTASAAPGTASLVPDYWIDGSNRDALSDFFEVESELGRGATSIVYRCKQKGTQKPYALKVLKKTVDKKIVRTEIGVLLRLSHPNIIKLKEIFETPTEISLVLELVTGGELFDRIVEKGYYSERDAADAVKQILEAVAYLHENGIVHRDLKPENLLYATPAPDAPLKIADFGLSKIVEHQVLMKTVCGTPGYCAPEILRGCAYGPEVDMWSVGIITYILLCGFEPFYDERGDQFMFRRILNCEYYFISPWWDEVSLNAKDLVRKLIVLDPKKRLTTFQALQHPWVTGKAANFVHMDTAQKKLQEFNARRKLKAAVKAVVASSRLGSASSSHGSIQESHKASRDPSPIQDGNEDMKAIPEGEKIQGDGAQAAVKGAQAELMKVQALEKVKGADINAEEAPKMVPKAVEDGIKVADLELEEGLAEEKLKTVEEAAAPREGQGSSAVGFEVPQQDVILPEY
The experiment in a line: Inhibition of CaMK4 at 10 uM by HTRF assay relative to control. In a few lines: as §1

Vascular endothelial growth factor receptor 1 (Homo sapiens), sequence (P17948 whole entry): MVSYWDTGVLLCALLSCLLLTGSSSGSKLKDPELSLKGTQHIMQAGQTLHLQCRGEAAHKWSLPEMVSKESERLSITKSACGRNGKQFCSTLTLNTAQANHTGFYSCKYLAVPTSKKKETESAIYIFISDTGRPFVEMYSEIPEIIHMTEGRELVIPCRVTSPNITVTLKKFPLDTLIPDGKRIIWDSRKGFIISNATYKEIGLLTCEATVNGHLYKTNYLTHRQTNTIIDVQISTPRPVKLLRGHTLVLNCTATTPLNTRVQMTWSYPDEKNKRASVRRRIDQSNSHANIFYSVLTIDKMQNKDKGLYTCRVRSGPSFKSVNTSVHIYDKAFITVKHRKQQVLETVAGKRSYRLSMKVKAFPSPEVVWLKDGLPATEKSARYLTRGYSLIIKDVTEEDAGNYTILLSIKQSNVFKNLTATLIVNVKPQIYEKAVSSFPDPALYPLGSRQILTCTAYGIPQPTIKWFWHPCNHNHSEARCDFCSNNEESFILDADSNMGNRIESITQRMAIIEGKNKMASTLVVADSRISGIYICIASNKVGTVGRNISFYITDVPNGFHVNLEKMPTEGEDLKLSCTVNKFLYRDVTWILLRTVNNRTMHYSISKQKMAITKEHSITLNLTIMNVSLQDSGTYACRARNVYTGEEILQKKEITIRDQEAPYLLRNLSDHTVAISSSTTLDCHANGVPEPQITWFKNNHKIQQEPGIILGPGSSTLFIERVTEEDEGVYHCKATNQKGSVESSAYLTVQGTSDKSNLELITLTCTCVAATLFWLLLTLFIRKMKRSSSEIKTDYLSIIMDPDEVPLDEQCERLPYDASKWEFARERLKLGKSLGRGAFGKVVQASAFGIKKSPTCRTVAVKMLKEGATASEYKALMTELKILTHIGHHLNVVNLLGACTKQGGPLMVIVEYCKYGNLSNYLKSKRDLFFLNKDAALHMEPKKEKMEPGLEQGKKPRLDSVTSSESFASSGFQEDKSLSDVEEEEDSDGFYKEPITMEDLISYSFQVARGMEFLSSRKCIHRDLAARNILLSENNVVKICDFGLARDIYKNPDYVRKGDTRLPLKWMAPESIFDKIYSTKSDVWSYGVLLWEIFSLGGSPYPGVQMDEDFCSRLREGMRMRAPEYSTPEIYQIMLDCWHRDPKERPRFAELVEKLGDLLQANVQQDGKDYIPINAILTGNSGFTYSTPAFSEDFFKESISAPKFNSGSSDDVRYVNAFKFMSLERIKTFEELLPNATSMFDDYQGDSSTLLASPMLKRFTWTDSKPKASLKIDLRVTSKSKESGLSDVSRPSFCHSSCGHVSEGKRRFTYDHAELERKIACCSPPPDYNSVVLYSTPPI
Proto-oncogene tyrosine-protein kinase Src (Homo sapiens), sequence (P12931 2-536 limits assumed): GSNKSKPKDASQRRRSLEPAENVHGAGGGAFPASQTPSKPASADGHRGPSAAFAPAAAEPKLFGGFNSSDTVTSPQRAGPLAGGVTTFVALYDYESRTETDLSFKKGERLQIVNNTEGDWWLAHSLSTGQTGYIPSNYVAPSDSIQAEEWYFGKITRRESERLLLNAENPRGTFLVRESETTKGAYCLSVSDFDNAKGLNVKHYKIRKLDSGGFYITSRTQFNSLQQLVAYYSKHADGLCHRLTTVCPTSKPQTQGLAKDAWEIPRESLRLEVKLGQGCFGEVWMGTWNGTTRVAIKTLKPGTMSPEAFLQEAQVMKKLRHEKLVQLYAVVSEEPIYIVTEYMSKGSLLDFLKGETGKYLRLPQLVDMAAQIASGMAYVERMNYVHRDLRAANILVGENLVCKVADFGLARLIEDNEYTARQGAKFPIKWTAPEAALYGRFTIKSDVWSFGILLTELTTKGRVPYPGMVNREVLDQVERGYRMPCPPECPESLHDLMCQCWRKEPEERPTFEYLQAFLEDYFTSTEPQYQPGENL
Ribosomal protein S6 kinase beta-1 (Homo sapiens), sequence (P23443 whole entry, looked up): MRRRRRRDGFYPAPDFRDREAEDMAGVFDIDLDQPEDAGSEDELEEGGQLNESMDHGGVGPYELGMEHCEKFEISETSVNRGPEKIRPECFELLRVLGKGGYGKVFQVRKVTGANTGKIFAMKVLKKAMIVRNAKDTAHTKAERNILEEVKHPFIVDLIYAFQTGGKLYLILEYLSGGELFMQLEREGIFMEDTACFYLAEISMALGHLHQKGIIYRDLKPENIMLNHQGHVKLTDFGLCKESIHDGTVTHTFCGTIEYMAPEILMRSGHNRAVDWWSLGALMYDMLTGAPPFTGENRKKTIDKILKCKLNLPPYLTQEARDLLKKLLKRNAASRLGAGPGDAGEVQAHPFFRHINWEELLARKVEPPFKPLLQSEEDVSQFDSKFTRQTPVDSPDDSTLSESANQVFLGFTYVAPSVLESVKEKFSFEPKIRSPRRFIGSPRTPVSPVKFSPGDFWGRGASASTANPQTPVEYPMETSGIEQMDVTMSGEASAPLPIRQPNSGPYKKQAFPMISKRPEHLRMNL
Tyrosine-protein kinase Fes/Fps (Homo sapiens), sequence (P07332 whole entry): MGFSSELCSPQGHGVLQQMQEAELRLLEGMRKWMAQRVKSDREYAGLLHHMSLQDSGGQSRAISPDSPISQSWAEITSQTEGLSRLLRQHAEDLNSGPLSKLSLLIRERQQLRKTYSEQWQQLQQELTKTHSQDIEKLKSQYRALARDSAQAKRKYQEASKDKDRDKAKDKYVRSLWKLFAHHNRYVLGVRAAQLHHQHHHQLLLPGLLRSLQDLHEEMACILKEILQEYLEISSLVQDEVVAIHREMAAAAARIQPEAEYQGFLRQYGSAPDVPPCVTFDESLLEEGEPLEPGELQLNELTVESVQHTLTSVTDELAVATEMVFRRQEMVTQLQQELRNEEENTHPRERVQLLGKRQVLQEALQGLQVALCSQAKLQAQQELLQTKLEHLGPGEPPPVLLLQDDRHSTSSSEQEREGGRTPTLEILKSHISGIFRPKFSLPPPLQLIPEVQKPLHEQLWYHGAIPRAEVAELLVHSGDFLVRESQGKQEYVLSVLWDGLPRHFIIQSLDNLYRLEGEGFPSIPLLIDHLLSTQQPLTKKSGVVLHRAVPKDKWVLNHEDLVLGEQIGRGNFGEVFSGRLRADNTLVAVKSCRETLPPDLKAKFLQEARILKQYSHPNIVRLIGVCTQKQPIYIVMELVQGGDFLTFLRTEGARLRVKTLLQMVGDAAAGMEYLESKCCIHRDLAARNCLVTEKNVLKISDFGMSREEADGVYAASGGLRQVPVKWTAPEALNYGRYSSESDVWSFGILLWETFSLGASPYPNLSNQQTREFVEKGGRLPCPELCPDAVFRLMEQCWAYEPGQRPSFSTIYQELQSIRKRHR
Cyclin-dependent kinase 1 (Homo sapiens), sequence (P06493 whole entry, looked up): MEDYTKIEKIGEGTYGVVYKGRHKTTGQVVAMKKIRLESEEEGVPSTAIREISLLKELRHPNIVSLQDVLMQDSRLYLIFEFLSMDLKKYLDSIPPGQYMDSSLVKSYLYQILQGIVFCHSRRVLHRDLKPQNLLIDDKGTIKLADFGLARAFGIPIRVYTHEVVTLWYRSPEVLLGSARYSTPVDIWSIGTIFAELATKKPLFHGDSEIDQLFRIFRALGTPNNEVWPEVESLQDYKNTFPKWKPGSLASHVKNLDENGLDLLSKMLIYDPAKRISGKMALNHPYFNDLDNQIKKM

For orientation: inhibition means how much of the control response was suppressed. With `O=C(NC1Cc2ccccc2C1)c1cccc(Nc2ccnc(N3CCN(c4ccccc4)CC3)n2)c1`, the inhibition in assay [1] is 5%; in assay [2] it was 0%; in assay [3], 6%; in assay [4], 0%; in [5], 9%; in [6], 9%. Also, the inhibition in [7] was determined as 2%; in [8], 5%; in [9] it was 0%; in assay [10] it was 3%; in assay [11], 0%; in assay [12] it was 2%. Further, the inhibition in [13] was found to be 0%.

`Clc1ccc2sc(CN3CCN(c4ncnc5c4CN(Cc4ccccc4)CC5)CC3)cc2c1`: the inhibition in [1] was determined as 13%; in assay [2] it was 8%; in assay [3], 11%; in assay [4], 0%; in assay [5], 0%; in [6], 11%. Further, the inhibition in assay [7] amounted to 16%; in [8] it was 6%; in assay [9], 0%; in assay [10], 2%; in assay [11], 0%; in assay [12], 5%. Further, the inhibition in [13] was determined as 0%.

Regarding `Cc1cccc(N(C)c2cc(Nc3cccc(C(=O)N(CC(C)C)CC(C)C)c3)ncn2)c1`, the inhibition in assay [1] came to 9%; in assay [2] it was 0%; in assay [3] it was 5%; in assay [4] it was 0%; in assay [5] it was 2%; in assay [6], 11%. Besides, the inhibition in [7] is 6%; in assay [8] it was 7%; in assay [9], 0%; in [10], 3%; in [11], 5%; in [12], 0%. In addition, in [13], the inhibition amounted to 0%.

Take `Cc1cccc(N(C)c2cc(N3CCN(CC(=O)Nc4nc(-c5ccccc5)cs4)CC3)ncn2)c1`: the inhibition in assay [1] turned out to be 8%; in [2], 3%; in [3], 9%; in [4] it was 0%; in assay [5], 0%; in assay [6], 3%. For the same compound, the inhibition in [7] worked out at 2%; in [8], 0%; in assay [9], 0%; in assay [10], 0%; in [11], 14%; in [12], 1%. Besides, the inhibition in assay [13] was determined as 0%.

With `Cc1cccc(Oc2ccnc(N3CCN(C(=O)c4c(C)noc4C)CC3)n2)c1`, the inhibition worked out at 8% in assay [1]; 0% in [2]; 18% in [3]; 0% in assay [4]; 0% in assay [5]; 5% in assay [6]. Further, the inhibition in assay [7] was found to be 2%; in assay [8], 7%; in assay [9], 0%; in assay [10] it was 3%; in assay [11], 7%; in [12], 3%. Besides, in [13], the inhibition came out at 0%.

For `O=C(COc1ccccc1)N1CCN(c2nccc(Nc3ccc4ncsc4c3)n2)CC1`, the inhibition worked out at 9% in assay [1]; 0% in [2]; 35% in assay [3]; 0% in [4]; 13% in [5]; 15% in assay [6]. The inhibition came out at 8% in assay [7]; 18% in assay [8]; 0% in assay [9]; 14% in [10]; 3% in [11]; 4% in assay [12]. The inhibition in [13] came out at 0%.

`Cc1ccc(CN2CCN(c3nccc(C(C#N)c4ccccn4)n3)CC2)cc1` (stereo not drawn): the inhibition stood at 5% in assay [1]; 0% in assay [2]; 0% in assay [3]; 0% in assay [4]; 4% in assay [5]; 11% in [6]. Moreover, the inhibition stood at 7% in assay [7]; 3% in assay [8]; 0% in assay [9]; 4% in [10]; 0% in assay [11]; 8% in assay [12]. The inhibition in assay [13] was 0%.

Consider `CC(=O)CCCCC(=O)N1CCN(c2nccc(Oc3cccc(C)c3)n2)CC1`, for which the inhibition in assay [1] worked out at 0%; in assay [2], 0%; in [3], 14%; in assay [4] it was 0%; in assay [5], 5%; in [6] it was 3%. The inhibition stood at 10% in assay [7]; 16% in assay [8]; 0% in [9]; 0% in assay [10]; 1% in [11]; 4% in assay [12]. Further, the inhibition in assay [13] worked out at 0%.

Take `Nc1nc(Nc2ccc3ncsc3c2)cc(N2CCC[C@H]2C(=O)N[C@@H](CO)c2ccccc2)n1`: the inhibition in [1] worked out at 9%; in [2], 0%; in assay [3], 10%; in assay [4], 0%; in assay [5], 0%; in assay [6], 5%. For the same compound, the inhibition in [7] was 1%; in assay [8], 3%; in [9], 0%; in assay [10] it was 1%; in assay [11], 5%; in assay [12], 2%. The inhibition in assay [13] was 0%.

On to `COc1ccc(-c2noc(CN3CCN(c4cc(Nc5cccc(O)c5)ncn4)CC3)n2)cc1`, for which the inhibition in [1] was found to be 7%; in assay [2], 0%; in assay [3], 0%; in assay [4] it was 0%; in [5], 3%; in assay [6] it was 12%. Moreover, the inhibition in assay [7] worked out at 6%; in assay [8] it was 7%; in assay [9], 0%; in assay [10] it was 5%; in [11], 0%; in assay [12] it was 2%. In addition, in assay [13], the inhibition was 0%.

Consider `COc1cccc(Nc2cc(N3CCC[C@H]3C(=O)NCCc3ccc(O)cc3)nc(N)n2)c1`, for which the inhibition in assay [1] was found to be 7%; in assay [2], 0%; in assay [3], 6%; in [4] it was 0%; in [5] it was 2%; in assay [6], 7%. Also, the inhibition came out at 3% in assay [7]; 4% in assay [8]; 0% in [9]; 5% in [10]; 2% in assay [11]; 2% in assay [12]. Further, the inhibition in assay [13] came to 0%.
